One assay deals with L1210. Nature of the assay: Tested for the inhibition of L1210 cell proliferation. The class given is functional, cell-based. To be noted: Mus musculus. Put shortly:
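L1210 cells were grown in RPMI 1640 with 10% FCS, 2 mM L-glutamine and 10 mM HEPES (pH 7.4). Exponential-phase cells (10^5 cells/mL) were exposed for 24 h to 5 drug concentrations in triplicate, then pulsed 3 h with 0.5 µCi/mL [3H]thymidine. Cells were harvested onto filters and counted. IC50 is 50% inhibition of incorporation versus untreated cells, given as the mean of 2–5 independent experiments.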

Assay [1] relates to P388. Nature of the assay: Compound was tested for T/C range at optimal dose of 0.25 mg/kg for antitumor activity against P388 leukemia cells in mice. The class given is functional, Mus musculus.
The subject of assay [2] is P388. Nature of the assay: Long-term survivors (LTS) for 60 days at optimal dose of 0.25 mg/kg for antitumor activity against P388 leukemia cells in 6 mice. Type of assay: functional, Mus musculus.
The next assay addresses Tubulin. Nature of the assay: The compound tested for the inhibition of tubulin polymerization. Type of assay: functional. Put shortly:
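Tubulin was partially purified from dog brain by polymerization/depolymerization cycles and used at 0.5 mg/mL. Compounds were added in DMSO (10 µL per 500 µL reaction) at 10^-6 to 10^-9 M, with DMSO-only controls. Polymerization was followed by turbidity at 350 nm. Rates from two separate experiments were plotted against concentration, and IC50 was read graphically.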

Assay [3] deals with P388. Put plainly: Compound was tested for T/C range at optimal dose of 8.00 mg/kg for antitumor activity against P388 leukemia cells in mice. Type of assay: functional, Mus musculus.
Assay [4] relates to P388. Nature of the assay: Long-term survivors (LTS) for 60 days at optimal dose of 8.00 mg/kg for antitumor activity against P388 leukemia cells in 5 mice. The class given is functional, Mus musculus.
Assay [5] deals with P388. Put plainly: Compound was tested for T/C range at optimal dose of 1.5 mg/kg for antitumor activity against P388 leukemia cells in mice. The class given is functional, Mus musculus.
Assay [6] relates to P388. Put plainly: Long-term survivors (LTS) for 60 days at optimal dose of 1.5 mg/kg for antitumor activity against P388 leukemia cells in 6 mice. Type of assay: functional, Mus musculus.
Assay [7] deals with P388. Nature of the assay: Compound was tested for T/C range at optimal dose of 3.0 mg/kg for antitumor activity against P388 leukemia cells in mice; value ranges from 157-203. The class given is functional, Mus musculus.
In assay [8] the test system is P388. Nature of the assay: Long-term survivors (LTS) for 60 days at optimal dose of 3.0 mg/kg for antitumor activity against P388 leukemia cells in 45 mice. Type of assay: functional, Mus musculus.

For `CCOP(=O)(OCC)[C@H](C)NC(=O)[C@@]1(O)[C@H](O)[C@]2(CC)C=CCN3CC[C@@]4(c5cc([C@@]6(C(=O)OC)C[C@@H]7CN(CCc8c6[nH]c6ccccc86)C[C@](O)(CC)C7)c(OC)cc5N(C)[C@@H]14)[C@@H]32`, the IC50 was determined as 0.4 nM in the assay with L1210 and 200 nM at Tubulin. In the assay on P388 [1], this molecule had a T/C of 342%. Besides, the LTS in the assay on P388 [2] amounted to 2.

With `CCOP(=O)(OCC)[C@H](Cc1ccccc1)NC(=O)[C@@]1(O)[C@H](O)[C@]2(CC)C=CCN3CC[C@@]4(c5cc([C@@]6(C(=O)OC)C[C@@H]7CN(CCc8c6[nH]c6ccccc86)C[C@](O)(CC)C7)c(OC)cc5N(C)[C@@H]14)[C@@H]32`, in the assay with L1210, the half-maximal inhibitory concentration (IC50) stood at 9.64 nM. In the assay on P388 [3], the T/C is on record as 229%. Moreover, the LTS in the assay with P388 [4] was determined as 0.

`CCOP(=O)(OCC)C(CC(C)C)NC(=O)[C@@]1(O)[C@H](O)[C@]2(CC)C=CCN3CC[C@@]4(c5cc([C@@]6(C(=O)OC)C[C@@H]7CN(CCc8c6[nH]c6ccccc86)C[C@](O)(CC)C7)c(OC)cc5N(C)[C@@H]14)[C@@H]32` (mixture of isomers) registered an IC50 with L1210 of 3.13 nM. Also, the T/C in the assay on P388 [5] worked out at 261%. The molecule further returned an LTS in the assay with P388 [6] of 1.

`CC[C@]1(O)C[C@@H]2CN(CCc3c([nH]c4ccccc34)[C@@](C(=O)OC)(c3cc4c(cc3OC)N(C)[C@H]3[C@@](O)(C(=O)OC)[C@H](OC(C)=O)[C@]5(CC)C=CCN6CC[C@]43[C@@H]65)C2)C1` [VINBLASTINE]: in the assay on L1210, it took 3.15 nM to reach half-maximal inhibition (IC50). In addition, the T/C with P388 [7] amounted to 157%. The same molecule yielded an LTS with P388 [8] of 2.

The values are drawn from ChEMBL document CHEMBL1125276 (J Med Chem, 1991).
